Assay results published in ChEMBL document CHEMBL4368911, “Metal-Binding Pharmacophore Library Yields the Discovery of a Glyoxalase 1 Inhibitor” (J Med Chem, 2019).
The source made the active and inactive calls. The calls are words filed in the database; no cut-off is given here.

What was measured:
Lactoylglutathione lyase [1] = molecular target: T1, Lactoylglutathione lyase (Homo sapiens, UniProt Q04760); assay: Inhibition recombinant human N-terminal 6His-tagged GLO1 (2 to 184 residues) expressed in Escherichia coli using MG as substrate preincubated for 15 to 20 mins followed by substrate addition and measured every 1 min for 8 mins
Summary of the method: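 Recombinant human GLO1, 40 ng per well, preincubated 15–20 min with inhibitor in 100 mM sodium phosphate pH 7.0. Substrate was GSH + MG hemithioacetal, premixed 20 min at room temperature; DMSO ≤5% final. Absorbance at 240 nm read every 1 min for 8 min. Rates compared with no-inhibitor controls after background subtraction. Chugai-1 as reference.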
Target sequence in this assay (Q04760 whole entry, the tested form may be a part): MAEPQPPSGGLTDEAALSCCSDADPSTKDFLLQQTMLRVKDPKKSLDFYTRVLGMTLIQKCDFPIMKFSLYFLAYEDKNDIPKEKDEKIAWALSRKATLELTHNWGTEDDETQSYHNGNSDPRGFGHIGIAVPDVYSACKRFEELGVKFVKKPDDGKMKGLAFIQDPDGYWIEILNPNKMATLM

Lactoylglutathione lyase [2] = molecular target: T1, Lactoylglutathione lyase; assay: Inhibition recombinant human N-terminal 6His-tagged GLO1 (2 to 184 residues) expressed in Escherichia coli at 50 uM using MG as substrate preincubated for 15 to 20 mins followed by substrate addition and measured every 1 min for 8 mins
Target sequence in this assay (Q04760 2-184 limits assumed): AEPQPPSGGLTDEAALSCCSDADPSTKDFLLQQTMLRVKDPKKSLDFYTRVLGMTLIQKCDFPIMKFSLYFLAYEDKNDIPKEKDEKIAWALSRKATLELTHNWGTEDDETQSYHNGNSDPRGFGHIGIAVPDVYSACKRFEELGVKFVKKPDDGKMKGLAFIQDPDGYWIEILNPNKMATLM

[3] = Toxicity in FVB/NJ mouse at =>50 mg/kg, ip; format: organism-based; details: in vivo
Summary of the method: (§1)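 Toxicity in mice judged by observation after i.p. dosing.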

Lactoylglutathione lyase [4] = molecular target: T1, Lactoylglutathione lyase; assay: Inhibition of human GLO1
Target sequence in this assay (Q04760 whole entry, the tested form may be a part): as the sequence (Q04760 whole entry, the tested form may be a part) above

[5] = Drug uptake in FVB/NJ mouse brain at 25 mg/kg, ip measured after 30 mins post dose by LC-MS/MS analysis; format: ADME, organism-based; details: read-out: Drug uptake
Summary of the method: (§2)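 Single i.p. dose, then brain sampled at 30, 60, 120 or 240 min, n = 3 per time point. Mice anesthetized with isoflurane and perfused with PBS through the left ventricle. Brains minced, extracted with acetonitrile, bead-homogenized, centrifuged and filtered. LC-MS/MS against an 11-point calibration (5–5000 ng/mL) spiked into blank brain. Median reported as ng/mg wet brain.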

[6] = Drug uptake in FVB/NJ mouse brain at 12.5 mg/kg, ip measured after 60 mins post dose by LC-MS/MS analysis; format: ADME, organism-based; details: read-out: Drug uptake; summary of the method: as §2
[7] = Drug uptake in FVB/NJ mouse brain at 12.5 mg/kg, ip measured after 30 mins post dose by LC-MS/MS analysis; format: ADME, organism-based; details: read-out: Drug uptake; summary of the method: as §2
[8] = Drug uptake in FVB/NJ mouse brain at 12.5 mg/kg, ip measured after 120 mins post dose by LC-MS/MS analysis; format: ADME, organism-based; details: read-out: Drug uptake; summary of the method: as §2
[9] = Drug uptake in FVB/NJ mouse brain at 25 mg/kg, ip measured after 120 mins post dose by LC-MS/MS analysis; format: ADME, organism-based; details: read-out: Drug uptake; summary of the method: as §2
[10] = Drug uptake in FVB/NJ mouse brain at 12.5 mg/kg, ip measured after 240 mins post dose by LC-MS/MS analysis; format: ADME, organism-based; details: read-out: Drug uptake; summary of the method: as §2
Mus musculus [11] = assay: In-vivo inhibition of GLO1 in FVB/NJ mouse assessed as increase in methylglyoxal accumulation at 12.5 mg/kg, ip measured at 30 mins post dose by LC-MS/MS analysis relative to control; format: functional
Summary of the method: (§3)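 Brain MG measured 30–240 min after i.p. dosing and compared with vehicle-treated mice. Brains taken after PBS perfusion under isoflurane, then acetonitrile extraction, homogenization, centrifugation and filtration. LC-MS/MS quantified against an 11-point calibration (5–5000 ng/mL) in blank brain matrix. Expressed per mg brain tissue.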

[12] = Drug uptake in FVB/NJ mouse brain at 25 mg/kg, ip measured after 60 mins post dose by LC-MS/MS analysis; format: ADME, organism-based; details: read-out: Drug uptake; summary of the method: as §2
Mus musculus [13] = assay: In-vivo inhibition of GLO1 in FVB/NJ mouse assessed as increase in methylglyoxal accumulation at 12.5 mg/kg, ip measured at 240 mins post dose by LC-MS/MS analysis relative to control; format: functional; details: in the assay text read “25 mg/kg” for “12.5 mg/kg”; summary of the method: as §3
[14] = Toxicity in FVB/NJ mouse up to 100 mg/kg, ip; format: organism-based; details: in vivo; summary of the method: as §1
[15] = Drug uptake in FVB/NJ mouse brain at 25 mg/kg, ip measured after 240 mins post dose by LC-MS/MS analysis; format: ADME, organism-based; details: read-out: Drug uptake; summary of the method: as §2
Mus musculus [16] = assay: Antidepressant-like activity in FVB/NJ mouse assessed as reduction in immobility at 12.5 mg/kg, ip measured after 120 mins by forced swim test; format: functional, organism-based
Summary of the method: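 Mice 108–148 days old, 12 h light–dark cycle, tested in the light phase. Each mouse got vehicle (8% DMSO, 18% Tween, […]) on one day and drug on the other, i.p., counterbalanced, about 3 weeks apart. FST run 2 h post-injection: 6 min in a bucket filled 48 cm with 23–25 water. Immobility time analysed by ANOVA with sex and test order as factors.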

IC50 (Lactoylglutathione lyase [1]) [µM] | Compound | also measured
5.7 | O=S(=O)(Nc1cccc2cccnc12)c1ccc(F)c(F)c1 | 
4.9 | O=S(=O)(Nc1cccc2cccnc12)c1cccs1 | 
0.79 | O=S(=O)(Nc1ccc(CCc2ccccc2)c2cccnc12)c1ccccn1 | 
4.6 | O=S(=O)(CCCc1ccccc1)Nc1cccc2cccnc12 | 
8.7 | O=S(=O)(CCc1ccccc1)Nc1cccc2cccnc12 | 
11.5 | CS(=O)(=O)Nc1ccc(-c2ccccc2)c2cccnc12 | 
11.2 | O=S(=O)(Nc1cccc2cccnc12)c1cccnc1 | 
5.5 | Cn1cnc(S(=O)(=O)Nc2cccc3cccnc23)c1 | 
0.64 | COc1ccc(-c2ccc(NS(=O)(=O)c3ccccn3)c3ncccc23)cc1 | 
1.32 | O=S(=O)(Nc1cc(CCc2ccc(F)cc2)cc2cccnc12)c1ccccn1 | 
0.59 | COc1ccc(-c2ccc(NS(=O)(=O)c3ccccn3)c3ncccc23)cc1Cl | 
> 20 | O=S(=O)(Nc1cccc2cccnc12)C1CC1 | 
18.5 | CS(=O)(=O)Nc1cccc2cccnc12 | inhibition (Lactoylglutathione lyase [2]): > 50%
0.79 | O=S(=O)(Nc1ccc(CCc2ccc(F)cc2)c2cccnc12)c1ccccn1 | 
3.9 | O=S(=O)(Nc1cccc2cccnc12)c1ccc2ncsc2c1 | 
> 20 | Cn1cc(S(=O)(=O)Nc2cccc3cccnc23)cn1 | 
> 100 | CS(=O)(=O)Nc1ccc(N2CCCCC2)c2cccnc12 | 
> 20 | CC(C)S(=O)(=O)Nc1cccc2cccnc12 | 
13.9 | CS(=O)(=O)Nc1ccc(-c2ccc(F)c(F)c2)c2cccnc12 | 
43 | Cc1ccc2cccc(NS(C)(=O)=O)c2n1 | 

IC50 (Lactoylglutathione lyase [1]) [µM] | Compound | also measured
> 20 | CCCCS(=O)(=O)Nc1cccc2cccnc12 | 
8.5 | O=S(=O)(Nc1cccc2cccnc12)c1ccccc1 | 
1.04 | COc1cccc(-c2ccc(NS(=O)(=O)c3ccccn3)c3ncccc23)c1 | 
1.3 | O=S(=O)(Nc1cccc2cccnc12)c1ccccn1 | 
6.6 | N#Cc1ccc(S(=O)(=O)Nc2cccc3cccnc23)cc1 | 
6.2 | CS(=O)(=O)Nc1ccc(-c2ccc(Cl)cc2)c2cccnc12 | 
> 20 | CS(=O)(=O)Nc1ccc(-c2ccncc2)c2cccnc12 | 
0.48 | O=S(=O)(Nc1ccc(-c2ccc(Cl)cc2)c2cccnc12)c1ccccn1 | Activity [3]: Toxic
> 20 | N#Cc1ccccc1S(=O)(=O)Nc1cccc2cccnc12 | 
> 200 | CS(=O)(=O)Nc1cccc2ccncc12 | 
 | COC(=O)c1c(C)cc(Oc2cc(C)cc(O)c2O)cc1O | Ki (Lactoylglutathione lyase [4]): 0.23 µM
1.19 | COc1cc(OC)cc(-c2ccc(NS(=O)(=O)c3ccccn3)c3ncccc23)c1 | 
> 20 | O=S(=O)(Nc1cccc2cccnc12)C1CCCCC1 | 
15.4 | CS(=O)(=O)Nc1ccc(-c2cccs2)c2cccnc12 | 
0.54 | O=S(=O)(Nc1ccc(-c2ccc(Cl)c(Cl)c2)c2cccnc12)c1ccccn1 | 
3.6 | O=S(=O)(Nc1cccc2cccnc12)c1ccc2ccccc2c1 | 
11.2 | CS(=O)(=O)Nc1ccc(-c2ccc3c(c2)OCO3)c2cccnc12 | 
3.9 | CSc1nc2ccc(S(=O)(=O)Nc3cccc4cccnc34)cc2s1 | 
7.6 | O=S(=O)(Cc1ccccc1)Nc1cccc2cccnc12 | 
> 200 | CC(=O)Nc1cccc2cccnc12 | 

IC50 (Lactoylglutathione lyase [1]) [µM] | Compound | also measured
4.2 | CC(C)(C)c1ccc(S(=O)(=O)Nc2cccc3cccnc23)cc1 | 
7.5 | O=S(=O)(Nc1cccc2cccnc12)c1ccc(F)cc1 | 
> 200 | CS(=O)(=O)Nc1cccc2ncccc12 | 
11.9 | CS(=O)(=O)Nc1ccc(-c2ccco2)c2cccnc12 | 
1.21 | O=S(=O)(Nc1cc(CCc2ccccc2)cc2cccnc12)c1ccccn1 | 
> 200 | CNS(=O)(=O)c1cccc2cccnc12 | 
7 | COc1ccc(S(=O)(=O)Nc2cccc3cccnc23)cc1 | 
0.5 | O=S(=O)(Nc1ccc(-c2ccccc2)c2cccnc12)c1ccccn1 | 
> 100 | CS(=O)(=O)Nc1ccc(N2CCOCC2)c2cccnc12 | 
6.9 | COc1cccc(S(=O)(=O)Nc2cccc3cccnc23)c1 | 
6.1 | O=S(=O)(Nc1cccc2cccnc12)c1ccc2c(c1)OCO2 | 
> 20 | CS(=O)(=O)Nc1ccc(-c2cncnc2)c2cccnc12 | 
0.72 | O=S(=O)(Nc1ccc(-c2ccc(F)cc2)c2cccnc12)c1ccccn1 | 
0.37 | O=S(=O)(Nc1ccc(-c2cccc(Cl)c2)c2cccnc12)c1ccccn1 | 
7.3 | N#Cc1cccc(S(=O)(=O)Nc2cccc3cccnc23)c1 | 
> 200 | CS(=O)(=O)Oc1cccc2cccnc12 | 
> 20 | COc1ccccc1S(=O)(=O)Nc1cccc2cccnc12 | 
14.5 | Cc1ccc2cccc(NS(=O)(=O)c3ccccc3)c2n1 | 
6.6 | O=C1Cc2cc(S(=O)(=O)Nc3cccc4cccnc34)ccc2N1 | 
0.46 to 0.463 | COc1cc(CCc2cc(NS(=O)(=O)c3ccccn3)c3ncccc3c2)cc(OC)c1 | concentration at 0.5 h [5]: 400 ng/g; concentration at 1 h [6]: 14400 ng/g; concentration at 0.5 h [7]: 2100 ng/g; concentration at 2 h [8]: 6000 ng/g; concentration at 2 h [9]: 18900 ng/g; concentration at 4 h [10]: 2200 ng/g; fold change (FC) (Mus musculus [11]): 11; concentration at 1 h [12]: 6700 ng/g; fold change (FC) (Mus musculus [13]): 13; Activity [14]: Non-Toxic; concentration at 4 h [15]: 8300 ng/g; Activity (Mus musculus [16]): Active
